Measurements gathered from unrelated publications.
Compare with care: the assays were run in different laboratories.
Target: Mitogen-activated protein kinase 9 (MAPK9, Homo sapiens, UniProt P45984)

| SMILES | observed | method | concentration | remaining binding [%] |
| --- | --- | --- | --- | --- |
| CCC(=O)N[C@@H]1CC[C@H](C(=O)N(C)c2ccc(-c3nc4ccccc4o3)cc2)C1 | cell-free assay | competition with immobilised ligand | 1 µM | 98 |
| FC(F)(F)Oc1cccc(-c2cnc3ccc(-c4ccncc4)nn23)c1 | cell-free assay | competition with immobilised ligand | 5 µM | 76 |
| COc1ccnn2ncc(-c3ccnc(N(C)C)n3)c12 | binding | – | 1 µM | 100 |
| C[C@@H]1CN(c2ccc3ncc(-c4ccc5[nH]nc(C6CC6)c5c4)n3n2)C[C@H](C)O1 | binding | competition with immobilised ligand | 50 nM | 80 |
| CC1=C(C#N)C(c2ccc3c(c2)c(NC(=O)c2ccccc2C)nn3C)C(C#N)=C(C)N1 | cell-free assay | competition with immobilised ligand | 1 µM | 73 |
| c1cnn2ncc(-c3ccnc(N4CCC45COC5)n3)c2c1 | binding | – | 1 µM | 44 |
| O=C(NCCCN1CCOCC1)c1ccc(Nc2ncc(Cl)c(-c3ccc(Cl)s3)n2)cc1 | binding | competition with immobilised ligand | 1 µM | 11 |
| NS(=O)(=O)c1cc(NC(=O)C2(c3ccccc3Cl)CC2)ccc1Oc1cccc(Cl)c1 | cell-free assay | competition with immobilised ligand | 1 µM | 100 |
| CN(C)c1ncc(F)c(-c2cnn3ncccc23)n1 | binding | – | 1 µM | 82 |
| COc1ccc2cc(OCC3(C(=O)O)CN(C(=O)c4ccc(F)cc4)C3)ccc2c1 | cell-free assay | competition with immobilised ligand | 1 µM | 100 |
| COc1ncc2cc3ccccc3nc2c1C#N | cell-free assay | competition with immobilised ligand | 5 µM | 100 |
| COc1cnc(Nc2cccc(S(N)(=O)=O)c2)nc1N1CCN(c2ccccc2)CC1 | binding | competition with immobilised ligand | 1 µM | 72 |
| N[C@@H]1CCN(c2nccc(-c3cnn4ncccc34)n2)C1 | binding | – | 1 µM | 100 |
| O=C(c1ccc(Nc2ncc(Cl)c(-c3ccc(Cl)s3)n2)cc1)N1CCC(N2CCCC2)CC1 | binding | competition with immobilised ligand | 1 µM | 1.1 |
| CNC(=O)Nc1ccc2c(c1)[C@@]1(CC2)OC(=O)N(CC(=O)N(Cc2ccc(F)cc2)[C@@H](C)C(F)(F)F)C1=O | cell-free assay | competition with immobilised ligand | 1 µM | 69 |
| O=C(Nc1c[nH]nc1C(=O)NC1CCNCC1)c1cc(F)cc(F)c1 | binding | competition with immobilised ligand | 1 µM | 100 |
